Data: ChEMBL document CHEMBL1121568, “A multifaceted approach to the study of the side-chain conformation in beta-lactamase-resistant penicillins” (J Med Chem, 1980)

Target: T1, Beta-lactamase OXA-9 (Klebsiella aerogenes) (UniProt P0A3M4)
T1 sequence (whole entry): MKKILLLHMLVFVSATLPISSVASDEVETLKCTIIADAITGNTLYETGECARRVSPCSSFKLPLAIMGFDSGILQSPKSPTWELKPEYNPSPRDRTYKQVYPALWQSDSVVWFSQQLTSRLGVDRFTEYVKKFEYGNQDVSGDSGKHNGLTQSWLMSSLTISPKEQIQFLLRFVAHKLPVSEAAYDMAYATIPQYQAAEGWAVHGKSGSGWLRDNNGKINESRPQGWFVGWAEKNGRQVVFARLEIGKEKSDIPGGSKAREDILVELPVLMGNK
Assay: Inhibition of beta-lactamase of Enterobacter aerogenes relative to oxacillin sulfoxide(=1)
Outline: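 Partially purified Enterobacter aerogenes β-lactamase at constant concentration in pH 8.5 phosphate buffer, 25 °C, hydrolysing cephalothin (2.6 × 10^-4 M). Inhibitors tested at 3.4 × 10^-7 to 8.5 × 10^-5 M. Initial hydrolysis rates with (v_i) and without (v) inhibitor followed by absorbance at 260 nm and estimated graphically. Ratio v/v_i expressed relative to a reference compound.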

Row | Relative inhibition | SMILES
1 | 5000 | Cc1onc(-c2c(Cl)cccc2Cl)c1C(=O)N[C@@H]1C(=O)N2[C@@H]1SC(C)(C)[C@@H]2C(=O)O
2 | 5000 | Cc1onc(-c2ccccc2Cl)c1C(=O)N[C@@H]1C(=O)N2[C@@H]1SC(C)(C)[C@@H]2C(=O)O
3 | 50 | COc1cccc(OC)c1C(=O)N[C@@H]1C(=O)N2[C@@H]1SC(C)(C)[C@@H]2C(=O)O
4 | 1500 | COC(=O)[C@@H]1N2C(=O)[C@@H](NC(=O)c3c(-c4c(Cl)cccc4Cl)noc3C)[C@H]2SC1(C)C
5 | 2 | COC(=O)[C@@H]1N2C(=O)[C@@H](NC(=O)c3c(OC)cccc3OC)[C@H]2SC1(C)C
6 | 120 | COC(=O)[C@@H]1N2C(=O)[C@@H](NC(=O)c3c(-c4ccccc4)noc3C)[C@H]2SC1(C)C
7 | 5000 | Cc1onc(-c2c(F)cccc2Cl)c1C(=O)N[C@@H]1C(=O)N2[C@@H]1SC(C)(C)[C@@H]2C(=O)O
8 | 370 | Cc1onc(-c2ccccc2Cl)c1C(=O)N[C@@H]1C(=O)N2[C@@H]1[S+]([O-])C(C)(C)[C@@H]2C(=O)O (stereo partly specified)
9 | 270 | COC(=O)[C@@H]1N2C(=O)[C@@H](NC(=O)c3c(-c4ccccc4Cl)noc3C)[C@H]2SC1(C)C
10 | 1 | Cc1onc(-c2ccccc2)c1C(=O)N[C@@H]1C(=O)N2[C@@H]1[S+]([O-])C(C)(C)[C@@H]2C(=O)O (stereo partly specified)

Row | SMILES | Relative inhibition
11 | Cc1onc(-c2ccccc2)c1C(=O)N[C@@H]1C(=O)N2[C@@H]1SC(C)(C)[C@@H]2C(=O)O | 5000
